The results in this text go back to BindingDB's records for doi:10.1016/j.bmc.2019.03.050 (University of Illinois At Chicago, 2019).

As a reminder, the pIC50 is the negative decadic logarithm of the IC50, by convention in mol/L. Lower therefore signals a large IC50. A word on the pKd: it is the Kd on a negative log10 scale, so that one unit is a factor of ten. Low values mean a high Kd, high ones a low Kd. One may read the pKi as the negative decadic logarithm of the Ki, by convention in mol/L. High values mean a small Ki, low ones a large Ki.

Experiment [1] concerns the target T1, Replicase polyprotein 1ab (Middle East respiratory syndrome-related coronavirus (isolate United Kingdom/H123990006/2012), UniProt K9N7C7). In words: Inhibition of MERS-CoV papain-like protease using Z-Arg-Leu-Arg-Gly-Gly-AMC as substrate preincubated for 5 mins followed by substrate addition and measured for 10 mins by fluorescence assay.
For experiment [2], the target named is T1, Replicase polyprotein 1ab. Description: Binding affinity to MERS-CoV papain-like protease by SPR analysis. The gist of the method:
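SPR on Biacore T200. Enzyme at 50 µg/mL in 10 mM sodium acetate pH 5.5 amine-coupled to CM5 chip (~10,000 RU); blank flow cells as reference. Compounds 0-50 µM (2-fold series) in PBSP + 0.5 mM TCEP, 2% DMSO, 30 µL/min, 25°C; double-referenced. KD from steady-state responses fit to rectangular hyperbola; rate constants from global 1:1 Langmuir fit.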

In experiment [3] the target is T1, Replicase polyprotein 1ab. Description: Competitive-inhibition of MERS-CoV papain-like protease using varying levels of Z-Arg-Leu-Arg-Gly-Gly-AMC as substrate by Dixon-plot analysis.

Each structure is given as a SMILES string. pIC50, pKd, pKi: −log10 of the molar value.

T1 sequence (K9N7C7 854-2740 limits assumed): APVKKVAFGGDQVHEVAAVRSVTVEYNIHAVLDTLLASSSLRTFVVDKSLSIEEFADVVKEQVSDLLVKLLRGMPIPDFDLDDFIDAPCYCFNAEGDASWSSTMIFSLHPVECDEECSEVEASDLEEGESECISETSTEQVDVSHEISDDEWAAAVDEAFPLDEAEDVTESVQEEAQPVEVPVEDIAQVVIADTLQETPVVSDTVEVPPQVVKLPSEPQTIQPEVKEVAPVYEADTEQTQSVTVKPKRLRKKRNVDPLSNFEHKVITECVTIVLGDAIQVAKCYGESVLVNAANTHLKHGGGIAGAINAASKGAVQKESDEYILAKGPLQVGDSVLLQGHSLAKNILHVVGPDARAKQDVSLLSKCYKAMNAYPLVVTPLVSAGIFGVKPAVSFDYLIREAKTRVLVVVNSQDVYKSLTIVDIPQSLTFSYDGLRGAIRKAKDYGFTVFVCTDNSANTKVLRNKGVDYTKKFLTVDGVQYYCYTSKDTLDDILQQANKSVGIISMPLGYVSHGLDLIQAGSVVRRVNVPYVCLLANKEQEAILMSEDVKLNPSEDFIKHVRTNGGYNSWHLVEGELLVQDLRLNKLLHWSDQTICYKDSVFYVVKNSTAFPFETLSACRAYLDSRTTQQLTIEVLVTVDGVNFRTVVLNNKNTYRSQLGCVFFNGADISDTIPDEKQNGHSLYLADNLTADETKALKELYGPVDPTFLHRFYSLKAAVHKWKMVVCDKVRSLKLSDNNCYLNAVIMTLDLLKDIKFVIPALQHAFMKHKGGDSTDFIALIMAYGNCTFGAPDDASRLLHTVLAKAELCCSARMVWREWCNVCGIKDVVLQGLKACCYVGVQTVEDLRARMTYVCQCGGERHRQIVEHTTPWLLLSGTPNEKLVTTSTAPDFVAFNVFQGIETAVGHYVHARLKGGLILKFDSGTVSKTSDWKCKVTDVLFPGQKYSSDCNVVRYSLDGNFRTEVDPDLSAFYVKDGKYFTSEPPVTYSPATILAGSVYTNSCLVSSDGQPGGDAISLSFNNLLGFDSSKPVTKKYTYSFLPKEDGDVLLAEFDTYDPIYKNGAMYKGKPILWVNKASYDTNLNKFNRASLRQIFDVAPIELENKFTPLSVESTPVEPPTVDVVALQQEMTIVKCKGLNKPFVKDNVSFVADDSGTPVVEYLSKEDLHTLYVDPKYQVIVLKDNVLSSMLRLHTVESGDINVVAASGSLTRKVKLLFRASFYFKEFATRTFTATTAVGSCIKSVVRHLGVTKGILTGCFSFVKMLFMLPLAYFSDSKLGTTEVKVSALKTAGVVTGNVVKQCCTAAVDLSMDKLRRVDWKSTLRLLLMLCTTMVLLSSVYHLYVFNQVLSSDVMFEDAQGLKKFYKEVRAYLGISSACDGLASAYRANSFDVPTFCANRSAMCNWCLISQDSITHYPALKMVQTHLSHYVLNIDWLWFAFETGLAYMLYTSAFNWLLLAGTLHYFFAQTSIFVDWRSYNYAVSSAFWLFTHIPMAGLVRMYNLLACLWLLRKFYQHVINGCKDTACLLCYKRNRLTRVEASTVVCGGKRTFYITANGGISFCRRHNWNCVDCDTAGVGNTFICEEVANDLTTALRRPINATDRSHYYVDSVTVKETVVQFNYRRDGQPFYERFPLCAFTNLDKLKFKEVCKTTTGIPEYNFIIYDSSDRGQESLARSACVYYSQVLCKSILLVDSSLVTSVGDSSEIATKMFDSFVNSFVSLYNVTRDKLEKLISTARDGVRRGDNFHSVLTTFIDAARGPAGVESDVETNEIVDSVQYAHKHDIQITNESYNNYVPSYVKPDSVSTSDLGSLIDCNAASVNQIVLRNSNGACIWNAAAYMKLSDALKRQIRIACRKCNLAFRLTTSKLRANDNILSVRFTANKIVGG

Turning to `O=C(NC1=CC=CC2C(=O)C=C(c3nn[nH]n3)OC12)c1ccc(OCCCCc2ccccc2)cc1` (stereo not drawn) [ONO-1078], in experiment [1], the pIC50 is 4.60. The compound further gave a pKd in experiment [2] of 4.85. The compound further showed a pKi in experiment [3] of 3.90.
